Source: PubChem BioAssay (SRMLSC)
In the library only some 6.3% were active in any assay of this set; here they are far more common.
PostGolgi ctrl = inhibits growth of the yeast control strain | efflux-deficient yeast background strain, growth absorbance A615, 16 h | inhibition, % at 10 µM | actives 5% (n = 98,000)
Ecoli tolC = E. coli tolC mutant growth inhibition; E. coli BW25113 tolC mutant growth, OD615; growth inhibition, % at 10 µM (by protocol); actives 2.2% (n = 65,000);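 active = growth inhibition at or above a cutoff equal to the mean over every tested compound plus 3 SD, cut at about 60% in these data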;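 also: growth measured after 20 h incubation at 37 °C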
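Signal: optical density read at 615 nm; Assay system: E. coli ΔtolC::kan strain BW25113; Times: 20 h incubation with compound, 37 °C; Dosing: 10 µM final, single dose.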
E coli WT exp = growth inhibitors of E. coli BW25113 wild type | OD600 absorbance | growth inhibition, % at 100 µM | actives 0.15% (n = 98,000) | AID 710;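 active = growth inhibition above about 50% at one test dose, limit read from the data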;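 also: growth measured after 20 h incubation at 37 °C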
PostGolgi yeast = growth inhibition of a yeast mutant, post-Golgi transport screen; post-Golgi transport phenotypic cell assay; inhibition, % at 10 µM; actives 0.9% (n = 98,000);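 also: yeast cells grown in 1536-well plates; yeast grown about 18 h at 30C before absorbance read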
Large screens that a line does not name were inactive. Rule as the data show it, unless noted: active = inhibition above about 30%; inactive = the rest.

CN(c1ccccc1)S(=O)(=O)c1ccc(C(=O)OCC(=O)N2CCOCC2)cc1	none
Clc1ccc(-n2ncc3c(NCC4CCCO4)ncnc32)cc1 (stereo unspecified)	none
NS(=O)(=O)c1ccc(NC(=O)CN2CCCCC2)cc1	none
Cc1cccc(CSc2nnc(-c3cccs3)n2Cc2ccco2)c1	none (no result: Ecoli tolC)
CCn1c(C(=O)N2CCC(C(=O)NCCCSC3CCCCC3)CC2)cc2sccc21	Ecoli tolC 84
Cc1cc(Cl)cc(C)c1OCCCCn1ccnc1	Ecoli tolC 92
O=P(OC1CCCCC1)(OC1CCCCC1)C(O)c1ccccc1 (stereo unspecified)	none (no result: Ecoli tolC)
O=S(=O)(c1ccccc1)N1CCN(C2CCN(Cc3ccccc3)CC2)CC1	none
O=C(N/N=C/c1ccc([N+](=O)[O-])o1)c1cc(-c2cccc(Br)c2)nc2ccccc12	PostGolgi ctrl 36, PostGolgi yeast 103 (no result: Ecoli tolC)
CC1(C)Cc2c(sc3c2c(=N)n(Cc2ccco2)c(=O)n3Cc2ccc(Cl)cc2)CO1	PostGolgi ctrl 96.7, Ecoli tolC 63.9
N#CC1=C(N)Oc2cc3c(cc2C1c1ccc(Cl)cc1)OCO3 (stereo unspecified)	PostGolgi ctrl 30
COc1ccc(CC(=O)Nc2ccc(-c3cn4ccc(C)cc4n3)cc2)cc1	none (no result: Ecoli tolC)
COC(=O)C(C)N(C(=O)c1ccc(C(=O)c2ccccc2)cc1)c1c(C)cccc1C (stereo unspecified)	none (no result: Ecoli tolC)
Cc1onc(-c2ccccc2)c1C(=O)Nc1nc(-c2ccccc2)cs1	PostGolgi ctrl 34 (no result: Ecoli tolC)
Cc1ccccc1OCC(O)Cn1c2ccccc2c2ccccc21 (stereo unspecified)	PostGolgi ctrl 38 (no result: Ecoli tolC)
CCOC(=O)c1c(C)[nH]c(C(=O)OCC(=O)N2CCN(S(=O)(=O)c3ccccc3)CC2)c1C	none
CCOC(=O)c1c(C=O)c(C)n(Cc2ccccc2)c1C	none (no result: Ecoli tolC)
COC(=O)c1ccc(NC(=O)c2ccc(CN3CCOCC3)cc2)cc1	none
O=S(=O)(Nc1nnc(-c2ccccc2)s1)c1ccc(Cl)cc1	Ecoli tolC 87.4
c1ccc(-n2nnnc2Oc2ccc(-c3nnco3)cc2)cc1	PostGolgi ctrl 42
Cc1ccc(C)c(S(=O)(=O)NC(C)C(=O)Nc2ccc(-c3nc4ccccc4s3)cc2)c1 (stereo unspecified)	PostGolgi ctrl 33 (no result: Ecoli tolC)
COc1ccc(OC)c(NC(=O)Nc2ccc(Cl)cc2)c1	PostGolgi ctrl 41 (no result: Ecoli tolC)
CCC(C)c1ccc(NC(=O)COC(=O)C2=COCCO2)cc1 (stereo unspecified)	none (no result: Ecoli tolC)
Cc1cc(C)c2c(=O)n(CC(=O)N3CCC(Cc4ccccc4)CC3)sc2n1	PostGolgi ctrl 45
CC1CCCN(Cc2cnc(Cl)s2)C1 (stereo unspecified)	PostGolgi ctrl 41 (no result: Ecoli tolC)
COc1ccccc1N1CCN(C(=O)c2cc(-c3ccc(C)cc3)on2)CC1	Ecoli tolC 86
COCC(O)CSc1nc(C)[nH]c1[N+](=O)[O-] (stereo unspecified)	none (no result: Ecoli tolC)
O=C(NC1CCCCCCC1)C1CCN(c2nc3ccccc3o2)CC1	PostGolgi ctrl 66
C=CCn1c(C)cc(C(=O)CSc2nnc(NCc3ccccc3)s2)c1C	PostGolgi ctrl 96, PostGolgi yeast 62
Cc1ccc(Cn2ccc(NC(=O)c3cc(-c4cccs4)on3)n2)cc1	none
CCc1nnc(NC(=O)c2ccc(COc3ccccc3)o2)s1	PostGolgi ctrl 53
Cn1cnnc1SCC(=O)Nc1ccc2nc(SCc3ccccc3)sc2c1	none
CCCNC(=O)c1cn(CC)c2cc(N3CCN(C)CC3)c(F)cc2c1=O	E coli WT exp 100 (no result: Ecoli tolC)
O=C(NCC1COc2ccccc2O1)Nc1ccccc1F (stereo unspecified)	none
CSCCOC(=O)C1=C(C)NC(=O)CC1c1ccccc1Cl (stereo unspecified)	Ecoli tolC 62
Clc1ccc(OCc2nn3c(C4CCCCC4)nnc3s2)c(Cl)c1	PostGolgi ctrl 39
C=CCOc1c(CNc2nccs2)cccc1OCC	PostGolgi yeast 33
O=C(NC1CCCCC1)C1CC=CCC1C(=O)OCC(Cl)=C(Cl)Cl (stereo unspecified)	none (no result: Ecoli tolC)
CCCn1c(=O)n(C)c(=O)c2c(SCC(=O)NCc3ccco3)nc(C3CC3)nc21	none (no result: Ecoli tolC)
O=C(OC(C(=O)NCC1CCCO1)c1ccccn1)c1cccs1 (stereo unspecified)	none
Cc1cccc(-c2noc(-c3ccccc3C(=O)NCC3CCCO3)n2)c1 (stereo unspecified)	PostGolgi ctrl 31
Cc1ccc(NC(=O)CN2CCCN(S(=O)(=O)c3ccc(Br)s3)CC2)cc1	PostGolgi ctrl 33 (no result: Ecoli tolC)
Cc1ccc(S(=O)(=O)N2CCN(C3CCN(Cc4ccccc4)CC3)CC2)cc1	PostGolgi yeast 70
O=C(Nc1ccccn1)c1ccc(NC(=O)c2ccco2)cc1	PostGolgi ctrl 35
CC1CCc2nc(NC(=O)c3cc(C(C)(C)C)nn3C)sc2C1 (stereo unspecified)	Ecoli tolC 67 (no result: PostGolgi ctrl, E coli WT exp, PostGolgi yeast)
C=CCn1c(N)c(C(=O)NCC2CCCO2)sc1=S (stereo unspecified)	PostGolgi ctrl 32
c1ccc2c(CSCCc3ccncc3)cccc2c1	none (no result: Ecoli tolC)
Cc1ccc(S(=O)(=O)N(CC(=O)O)Cc2ccccc2F)cc1	none
CCC(C)NS(=O)(=O)c1ccc(NS(=O)(=O)c2ccc(F)cc2)cc1 (stereo unspecified)	none (no result: Ecoli tolC)
CCC(c1nnnn1Cc1cccs1)N1CCN(c2nc3ccccc3s2)CC1 (stereo unspecified)	PostGolgi ctrl 32
CC(C)C(c1nnnn1Cc1ccco1)N1CCN(c2nc3ccccc3s2)CC1 (stereo unspecified)	PostGolgi ctrl 41
Cc1cc(C)nc(SCC(=O)c2ccc3c(c2)OCCO3)n1	none (no result: Ecoli tolC)
CCCCn1c(N2CCC(Cc3ccccc3)CC2)nc2c1c(=O)[nH]c(=O)n2C	PostGolgi ctrl 63, Ecoli tolC 100
Cc1ccc(NC(=O)CN(c2ccccc2F)S(C)(=O)=O)cc1	none
CCOC(=O)CSc1nnc(CNc2ccccc2Cl)n1-c1ccccc1	none
CCOC(=O)c1cccc(Nc2nc(C)cc(C)n2)c1	none
Cc1cc(C)cc(NC(=O)CN2CCCN(S(=O)(=O)c3ccc(Br)s3)CC2)c1	PostGolgi ctrl 42 (no result: Ecoli tolC)
CC(=O)N(c1ccc(N(C(C)=O)S(=O)(=O)c2cccs2)cc1)S(=O)(=O)c1cccs1	PostGolgi ctrl 66
CN1CCN(c2ccccc2NC(=O)COc2ccc(Br)cc2)CC1	none (no result: Ecoli tolC)
CC(Oc1ccc(Cl)cc1Cl)C(=O)NCCCN(C)C (stereo unspecified)	none
CCOC(=O)C1Cn2c(nc3c(c2=O)C2(CCCC2)Cc2ccccc2-3)S1 (stereo unspecified)	PostGolgi ctrl 38
Cc1c(NC(=O)C(C)NCC2CCCO2)c(=O)n(-c2ccccc2)n1C (stereo unspecified)	none (no result: Ecoli tolC)
COc1ccc(Nc2nnc(SCC(=O)c3cc(C)n(CC4CCCO4)c3C)s2)cc1 (stereo unspecified)	none (no result: Ecoli tolC)
CCCCOC(=O)C(C#N)c1nc2ccccc2nc1N1CCOCC1 (stereo unspecified)	PostGolgi ctrl 37
O=C(Cc1ccccc1F)Nc1nc(-c2cccs2)cs1	Ecoli tolC 91
